Activity calls are given as the source filed them. The calls are words filed in the database; no cut-off is given here.
Tests used:
CCRF-CEM = assay: Cytotoxicity against human CCRF-CEM cells up to 10 uM after 48 hrs; format: functional, cell-based
Outline: (§1)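 Cells grown in RPMI 1640 with 10% FBS at 37 °C, 5% CO2. Exponentially growing cells seeded, treated after 24 h with compound for 48 h. Viability read by CCK-8 (2 h development, absorbance 450 nm), expressed as percent of untreated control. Three separate experiments, each in triplicate.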

ML-1a = assay: Cytotoxicity against human ML-1a cells up to 10 uM after 48 hrs; format: functional, cell-based; outline: as §1
[1] = target: T1, Serine/threonine-protein kinase Chk1 (Homo sapiens, UniProt O14757); assay: Inhibition of human recombinant Chk1
T1 sequence (O14757 whole entry): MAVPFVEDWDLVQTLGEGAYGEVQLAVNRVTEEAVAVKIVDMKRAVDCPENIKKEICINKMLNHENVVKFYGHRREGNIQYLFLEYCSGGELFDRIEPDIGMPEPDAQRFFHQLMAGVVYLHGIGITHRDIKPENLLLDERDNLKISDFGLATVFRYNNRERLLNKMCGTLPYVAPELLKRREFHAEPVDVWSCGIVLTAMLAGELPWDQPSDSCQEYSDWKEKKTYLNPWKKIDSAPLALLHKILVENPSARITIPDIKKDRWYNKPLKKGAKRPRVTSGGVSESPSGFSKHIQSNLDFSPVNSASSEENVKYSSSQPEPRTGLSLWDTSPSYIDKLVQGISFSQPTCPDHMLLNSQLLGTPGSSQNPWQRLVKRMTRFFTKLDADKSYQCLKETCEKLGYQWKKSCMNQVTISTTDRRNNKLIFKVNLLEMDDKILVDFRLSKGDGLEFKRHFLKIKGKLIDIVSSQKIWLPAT
Outline: (§2)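 Chk1 activity measured by K-LISA checkpoint kit ELISA, following phosphorylation of a Cdc25 substrate peptide. Absorbance read at 450/540 nm. Inhibition calculated from activity with versus without compound. IC50 is the concentration inhibiting peptide phosphorylation. Values are the mean of three separate determinations.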

[2] = target: Serine/threonine-protein kinase MARK1 (Homo sapiens) (UniProt Q9P0L2); assay: Inhibition of MARK1 at 0.1 uM
Sequence of Serine/threonine-protein kinase MARK1 (Homo sapiens) (Q9P0L2 whole entry, looked up): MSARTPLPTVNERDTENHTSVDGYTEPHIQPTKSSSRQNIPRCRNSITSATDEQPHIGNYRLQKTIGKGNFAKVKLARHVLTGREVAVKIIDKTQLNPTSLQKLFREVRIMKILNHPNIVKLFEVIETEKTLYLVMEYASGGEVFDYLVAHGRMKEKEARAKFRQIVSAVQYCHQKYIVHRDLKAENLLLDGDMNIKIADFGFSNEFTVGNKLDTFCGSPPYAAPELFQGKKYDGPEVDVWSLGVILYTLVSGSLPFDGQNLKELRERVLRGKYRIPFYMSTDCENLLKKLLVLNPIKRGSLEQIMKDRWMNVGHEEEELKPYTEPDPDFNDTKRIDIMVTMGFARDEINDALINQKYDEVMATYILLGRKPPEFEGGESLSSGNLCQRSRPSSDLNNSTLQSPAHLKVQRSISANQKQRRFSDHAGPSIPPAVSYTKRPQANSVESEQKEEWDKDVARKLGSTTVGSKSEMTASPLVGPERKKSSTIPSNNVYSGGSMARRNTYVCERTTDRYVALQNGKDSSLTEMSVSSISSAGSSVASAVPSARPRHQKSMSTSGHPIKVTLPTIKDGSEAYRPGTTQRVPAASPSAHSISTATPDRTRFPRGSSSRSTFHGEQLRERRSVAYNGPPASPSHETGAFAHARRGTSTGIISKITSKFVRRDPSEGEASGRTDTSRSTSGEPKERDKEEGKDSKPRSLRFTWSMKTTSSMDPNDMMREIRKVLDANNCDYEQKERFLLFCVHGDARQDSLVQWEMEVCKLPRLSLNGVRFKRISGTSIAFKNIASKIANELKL
Outline: (§3)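 Kinase panel run per ProfilerPro kit protocol. Compounds preincubated with enzyme 15 min at room temperature. Reaction started with peptide substrate (fixed 1.5 µM) and ATP at apparent Km, run 90 min, then stopped with termination buffer. Tested in duplicate. Read by microfluidic mobility-shift (Caliper), with product/(product+substrate) ratio as signal.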

[3] = target: Serine/threonine-protein kinase Chk2 (Homo sapiens) (UniProt O96017); assay: Inhibition of Chk2 at 0.1 uM; outline: as §3
Sequence of Serine/threonine-protein kinase Chk2 (Homo sapiens) (O96017 whole entry): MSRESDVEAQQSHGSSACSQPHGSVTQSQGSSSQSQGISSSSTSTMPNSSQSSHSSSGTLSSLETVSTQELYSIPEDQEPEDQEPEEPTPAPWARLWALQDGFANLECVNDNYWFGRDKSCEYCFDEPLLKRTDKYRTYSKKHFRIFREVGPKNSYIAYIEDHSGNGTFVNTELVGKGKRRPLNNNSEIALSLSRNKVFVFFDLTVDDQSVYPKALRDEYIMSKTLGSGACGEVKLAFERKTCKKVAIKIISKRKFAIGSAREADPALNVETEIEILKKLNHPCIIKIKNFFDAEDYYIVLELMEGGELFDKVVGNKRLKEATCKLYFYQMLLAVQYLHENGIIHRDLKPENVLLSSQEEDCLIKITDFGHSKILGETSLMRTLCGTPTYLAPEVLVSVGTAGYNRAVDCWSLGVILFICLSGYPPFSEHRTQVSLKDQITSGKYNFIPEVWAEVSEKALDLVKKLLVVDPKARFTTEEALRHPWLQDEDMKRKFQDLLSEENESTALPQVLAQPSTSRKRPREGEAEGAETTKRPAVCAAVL

[4] = target: T2, Serine/threonine-protein kinase Chk1 (Homo sapiens) (UniProt O14757); assay: Inhibition of human recombinant Chk1 at 10 uM; outline: as §2
T2 sequence (whole entry): T1 sequence (O14757 whole entry)

[5] = target: T3, 5'-AMP-activated protein kinase subunit beta-1 (Homo sapiens) (UniProt Q9Y478); assay: Inhibition of AMPK at 0.1 uM; outline: as §3
T3 sequence (whole entry): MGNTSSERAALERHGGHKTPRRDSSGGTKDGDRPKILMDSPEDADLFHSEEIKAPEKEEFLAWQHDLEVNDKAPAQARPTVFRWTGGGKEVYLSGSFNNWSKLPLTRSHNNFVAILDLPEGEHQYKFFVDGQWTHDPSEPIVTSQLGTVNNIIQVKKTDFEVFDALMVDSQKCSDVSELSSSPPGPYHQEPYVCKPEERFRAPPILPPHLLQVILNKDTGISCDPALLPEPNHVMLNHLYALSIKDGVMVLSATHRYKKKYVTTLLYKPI

[6] = target: T4, Serine/threonine-protein kinase D2 (Homo sapiens) (UniProt Q9BZL6); assay: Inhibition of PKD2 at 0.1 uM; outline: as §3
T4 sequence (whole entry): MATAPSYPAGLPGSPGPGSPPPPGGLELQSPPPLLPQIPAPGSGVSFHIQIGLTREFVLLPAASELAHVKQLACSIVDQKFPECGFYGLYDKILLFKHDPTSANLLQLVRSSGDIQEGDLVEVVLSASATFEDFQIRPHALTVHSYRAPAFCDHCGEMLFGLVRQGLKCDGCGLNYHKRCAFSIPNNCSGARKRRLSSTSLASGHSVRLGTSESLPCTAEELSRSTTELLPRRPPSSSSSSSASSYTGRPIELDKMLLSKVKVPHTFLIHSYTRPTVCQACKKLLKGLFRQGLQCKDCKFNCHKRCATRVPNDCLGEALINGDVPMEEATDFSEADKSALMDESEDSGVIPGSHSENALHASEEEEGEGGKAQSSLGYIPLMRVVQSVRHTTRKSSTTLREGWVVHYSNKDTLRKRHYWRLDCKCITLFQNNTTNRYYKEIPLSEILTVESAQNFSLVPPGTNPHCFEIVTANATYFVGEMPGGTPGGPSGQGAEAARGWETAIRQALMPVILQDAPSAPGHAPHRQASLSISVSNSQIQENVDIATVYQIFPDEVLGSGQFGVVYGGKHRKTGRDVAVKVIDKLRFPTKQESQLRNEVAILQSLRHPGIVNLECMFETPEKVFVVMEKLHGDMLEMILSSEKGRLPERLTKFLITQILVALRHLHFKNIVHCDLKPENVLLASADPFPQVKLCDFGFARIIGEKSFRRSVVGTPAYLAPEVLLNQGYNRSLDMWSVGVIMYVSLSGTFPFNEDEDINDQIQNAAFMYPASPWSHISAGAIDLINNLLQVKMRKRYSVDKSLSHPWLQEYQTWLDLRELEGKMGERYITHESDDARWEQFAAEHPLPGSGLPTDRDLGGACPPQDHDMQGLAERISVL

[7] = target: T5, Calcium/calmodulin-dependent protein kinase type IV (Homo sapiens) (UniProt Q16566); assay: Inhibition of CAMK4 at 0.1 uM; outline: as §3
T5 sequence (whole entry): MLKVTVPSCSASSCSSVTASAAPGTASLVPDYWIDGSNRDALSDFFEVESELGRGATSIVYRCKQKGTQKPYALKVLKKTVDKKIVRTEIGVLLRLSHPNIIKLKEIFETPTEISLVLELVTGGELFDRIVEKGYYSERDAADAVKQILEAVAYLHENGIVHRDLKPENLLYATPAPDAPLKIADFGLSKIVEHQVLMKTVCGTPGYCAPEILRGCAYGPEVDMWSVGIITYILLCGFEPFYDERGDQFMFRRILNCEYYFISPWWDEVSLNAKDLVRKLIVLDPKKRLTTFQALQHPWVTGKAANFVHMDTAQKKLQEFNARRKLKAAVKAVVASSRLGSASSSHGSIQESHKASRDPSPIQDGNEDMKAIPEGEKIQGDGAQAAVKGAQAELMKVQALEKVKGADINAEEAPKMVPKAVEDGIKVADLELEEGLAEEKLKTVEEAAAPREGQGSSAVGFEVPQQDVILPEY

[8] = target: Serine/threonine-protein kinase pim-2 (Homo sapiens) (UniProt Q9P1W9); assay: Inhibition of PIM2 at 0.1 uM; outline: as §3
Sequence of Serine/threonine-protein kinase pim-2 (Homo sapiens) (Q9P1W9 whole entry, looked up): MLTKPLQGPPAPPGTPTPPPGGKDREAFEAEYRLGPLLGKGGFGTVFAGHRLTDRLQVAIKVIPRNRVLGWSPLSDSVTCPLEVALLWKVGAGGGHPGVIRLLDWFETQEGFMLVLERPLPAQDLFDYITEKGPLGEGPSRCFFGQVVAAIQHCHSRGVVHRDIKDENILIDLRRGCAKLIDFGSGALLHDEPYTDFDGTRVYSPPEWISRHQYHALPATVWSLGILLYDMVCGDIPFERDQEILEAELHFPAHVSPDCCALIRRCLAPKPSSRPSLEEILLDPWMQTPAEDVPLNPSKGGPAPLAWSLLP

[9] = Inhibition of CAMK2 at 0.1 uM; outline: as §3
[10] = target: T6, Aurora kinase A (Homo sapiens) (UniProt O14965); assay: Inhibition of aurora A at 0.1 uM; outline: as §3
T6 sequence (whole entry): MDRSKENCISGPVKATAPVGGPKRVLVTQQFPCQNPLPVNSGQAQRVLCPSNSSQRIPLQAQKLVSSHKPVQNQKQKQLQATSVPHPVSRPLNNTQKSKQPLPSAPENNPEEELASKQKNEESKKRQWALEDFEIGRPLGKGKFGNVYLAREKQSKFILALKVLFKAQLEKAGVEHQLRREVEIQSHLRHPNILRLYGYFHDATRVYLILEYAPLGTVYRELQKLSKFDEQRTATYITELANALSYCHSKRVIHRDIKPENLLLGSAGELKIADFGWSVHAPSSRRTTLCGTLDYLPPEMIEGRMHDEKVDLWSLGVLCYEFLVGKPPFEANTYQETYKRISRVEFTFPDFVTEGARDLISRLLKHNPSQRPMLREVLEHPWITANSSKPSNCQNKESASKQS

HeLa = assay: Cytotoxicity against human HeLa cells assessed as potentiation of SN-38-induced induction of DNA damaging activity at 5 uM after 48 hrs; format: functional
Outline: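 HeLa cells kept in MEM with 10% FBS and 1% nonessential amino acids at 37 °C, 5% CO2. Seeded cells treated after 24 h with SN-38, with or without test compound, for 48 h. Live cells measured by CCK-8 (2 h, A450), viability as percent of untreated control. Three experiments in triplicate.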

SMILES | IC50 [1] | inhibition [4] | Activity (CCRF-CEM) | Activity (ML-1a) | further results
NCCCNC(=O)c1cccc(CNC(=O)c2cc3c(c4c2[nH]c2ccc(O)cc24)C(=O)NC3=O)c1 | 0.046 µM | – | inactive | inactive | –
CN[C@@H]1C[C@H]2O[C@@](C)([C@@H]1OC)n1c3ccccc3c3c4c(c5c6ccccc6n2c5c31)C(=O)N[C@H]4O | – | – | inactive | inactive | –
NC(=O)c1cccc(CNC(=O)c2cc3c(c4c2[nH]c2ccccc24)C(=O)NC3=O)c1 | 0.448 µM | 83% | inactive | inactive | inhibition [2]: Active; inhibition [3]: Active; inhibition [5]: Active; inhibition [6]: Active; inhibition [7]: Active; inhibition [8]: Active; inhibition [9]: Active; inhibition [10]: Active
N=C(N)NCCCNC(=O)c1cccc(CNC(=O)c2cc3c(c4c2[nH]c2ccccc24)C(=O)NC3=O)c1 | 0.235 µM | – | inactive | inactive | –
N#Cc1cccc(CNC(=O)c2cc3c(c4c2[nH]c2ccccc24)C(=O)NC3=O)c1 | – | 48% | – | – | –
N#Cc1ccc(CNC(=O)c2cc3c(c4c2[nH]c2ccccc24)C(=O)NC3=O)cc1 | – | 46% | – | – | –
N=C(N)NCCNC(=O)c1cccc(CNC(=O)c2cc3c(c4c2[nH]c2ccccc24)C(=O)NC3=O)c1 | 0.123 µM | – | inactive | inactive | –
N=C(N)NCCCNC(=O)c1cccc(CNC(=O)c2cc3c(c4c2[nH]c2ccc(O)cc24)C(=O)NC3=O)c1 | 0.022 µM | – | inactive | inactive | –

Continued, in another order:

IC50 [1] | inhibition [4] | SMILES | Activity (CCRF-CEM) | Activity (ML-1a) | further results
9 µM | 71% | O=C1NC(=O)c2c1cc(C(=O)NCc1ccccc1)c1[nH]c3ccccc3c21 | – | – | –
0.0028 µM | – | N=C(N)NCCNC(=O)c1cccc(CNC(=O)c2cc3c(c4c2[nH]c2ccc(O)cc24)C(=O)NC3=O)c1 | inactive | inactive | –
– | 27% | NC(=O)c1ccc(CNC(=O)c2cc3c(c4c2[nH]c2ccccc24)C(=O)NC3=O)cc1 | – | – | –
0.251 µM | – | NCCCNC(=O)c1cccc(CNC(=O)c2cc3c(c4c2[nH]c2ccccc24)C(=O)NC3=O)c1 | inactive | inactive | –
– | 1% | CC(C)(C)OC(=O)c1cc2c(c3c1[nH]c1ccccc13)C(=O)NC2=O | – | – | –
0.336 µM | – | NCCNC(=O)c1cccc(CNC(=O)c2cc3c(c4c2[nH]c2ccccc24)C(=O)NC3=O)c1 | inactive | inactive | –
0.031 µM | – | Cl.NCCNC(=O)c1cccc(CNC(=O)c2cc3c(c4c2[nH]c2ccc(O)cc24)C(=O)NC3=O)c1 | inactive | inactive | fold change (FC) (HeLa): 4
– | 46% | O=C1NC(=O)c2c1cc(C(=O)O)c1[nH]c3ccccc3c21 | – | – | –
